{"source": "ChEMBL document CHEMBL1821682", "about": "“Synthesis of new 2'-deoxy-2'-fluoro-4'-azido nucleoside analogues as potent anti-HIV agents” (Eur J Med Chem, 2011)", "key": {"[1]": {"system": "Human immunodeficiency virus 1", "test": "Antiviral activity against vesicular stomatitis virus G-pseudotyped Human immunodeficiency virus 1 NL4-3 infected in human MT2 cells assessed as inhibition of viral replication after 48 hrs by luciferase activity reporter gene assay", "format": "functional, organism-based", "procedure,_shortened": "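Pseudovirus made by Ca3(PO4)2 co-transfection of 293 cells with env-deficient pNL4-3.luc.R−E− and VSV-G plasmid; supernatant harvested 48 h, 0.45 μm filtered. MT-2 cells (1.2×10⁵/well) pre-incubated with compound 15 min, then infected; solvent-only control. After 48 h cells lysed and luciferase measured; EC50 from dose-dependent inhibition, averaged from at least two experiments.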"}, "[2]": {"test": "Cytotoxicity activity against human TZM-bl by CellTiter-Glo luminescent cell viability assay", "format": "cell-based", "procedure,_shortened": "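Viable TZM-bl cells (HeLa-derived) quantified by luminescent ATP read-out after exposure to compound, tested up to a top concentration of 140 μM. IC50 taken as the concentration that inhibits cell growth by 50%, averaged from at least three separate experiments.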"}, "[3]": {"system": "HEK-293T", "test": "Cytotoxicity activity against human 293T by CellTiter-Glo luminescent cell viability assay", "format": "cell-based", "procedure,_shortened": "(§1)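 CellTiter-Glo luminescent viability assay quantifying ATP in metabolically active cells; PBMC were PHA-activated. Highest concentration tested 140 μM. IC50 = concentration inhibiting cell growth by 50%, averaged from at least three separate experiments.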"}, "[4]": {"system": "Human immunodeficiency virus 1", "test": "Antiviral activity against NRTI-resistant Human immunodeficiency virus 1 7324-1 harboring reverse transcriptase M41L, D67N, K70R, T215F, K219E and T69N mutant infected in human TZM-bl cells assessed as reduction in relative luminescence units after 48 hrs by luciferase reporter gene assay", "format": "functional, organism-based", "conditions": "Human immunodeficiency virus 1, 7324-1, TZM-bl", "procedure,_shortened": "(§2)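 Panel of eleven NRTI-resistant strains from the NIH Reagent Program plus wild-type NL4-3; highest concentration tested 40,000 nM. EC50 = concentration inhibiting HIV by 50%, averaged from at least two separate experiments.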"}, "[5]": {"system": "Human immunodeficiency virus 1", "test": "(§3) Antiviral activity against NRTI-resistant Human immunodeficiency virus 1 29129-2 harboring reverse transcriptase M41L, D67N, L210W, T215Y and M184V mutant infected in human TZM-bl cells assessed as reduction in relative luminescence units after 48 hrs by luciferase reporter gene assay", "format": "functional, organism-based", "conditions": "Human immunodeficiency virus 1, 29129-2, TZM-bl", "procedure,_shortened": "as §2"}, "[6]": {"system": "Human immunodeficiency virus 1", "test": "Antiviral activity against NRTI-resistant Human immunodeficiency virus 1 35764-2 harboring reverse transcriptase V75I, F77L, F116Y and Q151M mutant infected in human TZM-bl cells assessed as reduction in relative luminescence units after 48 hrs by luciferase reporter gene assay", "format": "functional, organism-based", "conditions": "Human immunodeficiency virus 1, 35764-2, TZM-bl", "procedure,_shortened": "as §2"}, "[7]": {"system": "Human immunodeficiency virus 1", "test": "Antiviral activity against NRTI-resistant Human immunodeficiency virus 1 7295-1 harboring reverse transcriptase D67N, K70R, T215F, K219Q, M184V and T69N mutant infected in human TZM-bl cells assessed as reduction in relative luminescence units after 48 hrs by luciferase reporter gene assay", "format": "functional, organism-based", "conditions": "Human immunodeficiency virus 1, 7295-1, TZM-bl", "procedure,_shortened": "as §2"}, "[8]": {"system": "Human immunodeficiency virus 1", "test": "as §3, with “4755-5” for “29129-2”, “T215Y, M184V, T69D, E44D” for “T215Y”, “V118I” for “M184V”", "format": "functional, organism-based", "conditions": "Human immunodeficiency virus 1, 4755-5, TZM-bl", "procedure,_shortened": "as §2"}, "[9]": {"system": "PBMC", "test": "Cytotoxicity activity against human PBMC by CellTiter-Glo luminescent cell viability assay", "format": "cell-based", "procedure,_shortened": "as §1"}, "[10]": {"system": "Human immunodeficiency virus 1", "test": "Antiviral activity against NRTI-resistant Human immunodeficiency virus 1 6463-13 harboring reverse transcriptase M41L, D67N, L210W, T215Y, M184V and V118I mutant infected in human TZM-bl cells assessed as reduction in relative luminescence units after 48 hrs by luciferase reporter gene assay", "format": "functional, organism-based", "conditions": "Human immunodeficiency virus 1, 6463-13, TZM-bl", "procedure,_shortened": "as §2"}, "[11]": {"system": "HepG2", "test": "Cytotoxicity activity against human HepG2 by CellTiter-Glo luminescent cell viability assay", "format": "cell-based", "procedure,_shortened": "as §1"}, "[12]": {"system": "Human immunodeficiency virus 1", "test": "Antiviral activity against NRTI-resistant Human immunodeficiency virus 1 10076-4 harboring reverse transcriptase M41L, T215Y and M184V mutant infected in human TZM-bl cells assessed as reduction in relative luminescence units after 48 hrs by luciferase reporter gene assay", "format": "functional, organism-based", "conditions": "Human immunodeficiency virus 1, 10076-4, TZM-bl", "procedure,_shortened": "as §2"}, "[13]": {"system": "Human immunodeficiency virus 1", "test": "Antiviral activity against NRTI-resistant Human immunodeficiency virus 1 56252-1 harboring reverse transcriptase K70R, V75I, F77L, F116Y, Q151M and K65R mutant infected in human TZM-bl cells assessed as reduction in relative luminescence units after 48 hrs by luciferase reporter gene assay", "format": "functional, organism-based", "conditions": "Human immunodeficiency virus 1, 56252-1, TZM-bl", "procedure,_shortened": "as §2"}, "[14]": {"test": "Cytotoxicity activity against human ACH2 by CellTiter-Glo luminescent cell viability assay", "conditions": "ACH-2", "procedure,_shortened": "as §1"}, "[15]": {"system": "Human immunodeficiency virus 1", "test": "Antiviral activity against Human immunodeficiency virus 1 NL4-3 harboring reverse transcriptase K101E mutant infected in human TZM-bl cells assessed as reduction in relative luminescence units after 48 hrs by luciferase reporter gene assay", "format": "functional, organism-based", "conditions": "Human immunodeficiency virus 1, NL4-3, TZM-bl"}, "[16]": {"system": "Human immunodeficiency virus 1", "test": "Antiviral activity against NRTI-resistant Human immunodeficiency virus 1 7324-4 harboring reverse transcriptase M41L, K70R, T215F and K219E mutant infected in human TZM-bl cells assessed as reduction in relative luminescence units after 48 hrs by luciferase reporter gene assay", "format": "functional, organism-based", "conditions": "Human immunodeficiency virus 1, 7324-4, TZM-bl", "procedure,_shortened": "as §2"}, "[17]": {"system": "Human immunodeficiency virus 1", "test": "Antiviral activity against Human immunodeficiency virus 1 NL4-3 infected in human TZM-bl cells assessed as reduction in relative luminescence units after 48 hrs by luciferase reporter gene assay", "format": "functional, organism-based", "conditions": "Human immunodeficiency virus 1, NL4-3, TZM-bl"}, "[18]": {"system": "Human immunodeficiency virus 1", "test": "Antiviral activity against NRTI-resistant Human immunodeficiency virus 1 7303-3 harboring reverse transcriptase M41L, D67N, L210W, T215Y, T69D, E44D and V118I mutant infected in human TZM-bl cells assessed as reduction in relative luminescence units after 48 hrs by luciferase reporter gene assay", "format": "functional, organism-based", "conditions": "Human immunodeficiency virus 1, 7303-3, TZM-bl", "procedure,_shortened": "as §2"}, "[19]": {"system": "Human immunodeficiency virus 1", "test": "Antiviral activity against NRTI-resistant Human immunodeficiency virus 1 1617-1 harboring reverse transcriptase K70G, M184V, T69K, V75I, F77L, F116Y and Q151M mutant infected in human TZM-bl cells assessed as reduction in relative luminescence units after 48 hrs by luciferase reporter gene assay", "format": "functional, organism-based", "conditions": "Human immunodeficiency virus 1, 1617-1, TZM-bl", "procedure,_shortened": "as §2"}, "[20]": {"system": "Human immunodeficiency virus 1", "test": "Antiviral activity against NNRTI-resistant Human immunodeficiency virus 1 RTMDR infected in human TZM-bl cells assessed as reduction in relative luminescence units after 48 hrs by luciferase reporter gene assay", "format": "functional, organism-based"}, "[21]": {"system": "MT4", "test": "Cytotoxicity activity against human MT4 by CellTiter-Glo luminescent cell viability assay", "format": "cell-based", "procedure,_shortened": "as §1"}, "[22]": {"system": "Human immunodeficiency virus 1", "test": "Antiviral activity against […] infected in human TZM-bl cells assessed as reduction in relative luminescence units after 48 hrs by luciferase reporter gene assay", "format": "functional, organism-based", "conditions": "Human immunodeficiency virus 1, NL4-3, TZM-bl", "procedure,_shortened": "as §2"}}, "data": [{"compound": "[N-]=[N+]=N[C@]1(CO)O[C@@H](n2ccc(N)nc2=O)[C@@H](F)[C@@H]1O", "note": "[RO-0622]", "values": [{"measurement": "EC50", "setting": "[1]; mt2", "value": 0.3, "unit": "nM"}]}, {"compound": "[N-]=[N+]=N[C@]1(CO)O[C@@H](n2ccc(N)nc2=O)[C@@H](F)[C@@H]1O", "values": [{"measurement": "IC50", "setting": "[2]", "value": "> 140000", "unit": "nM"}, {"measurement": "IC50", "setting": "[3]", "value": "> 140000", "unit": "nM"}, {"measurement": "EC50", "setting": "[4]", "value": 0.595, "unit": "nM"}, {"measurement": "EC50", "setting": "[5]", "value": "> 40000", "unit": "nM"}, {"measurement": "EC50", "setting": "[6]", "value": 0.42, "unit": "nM"}, {"measurement": "EC50", "setting": "[7]", "value": "> 40000", "unit": "nM"}, {"measurement": "EC50", "setting": "[8]", "value": "> 40000", "unit": "nM"}, {"measurement": "IC50", "setting": "[9]", "value": 150, "unit": "nM"}, {"measurement": "EC50", "setting": "[10]", "value": "> 40000", "unit": "nM"}, {"measurement": "IC50", "setting": "[11]", "value": "> 140000", "unit": "nM"}, {"measurement": "EC50", "setting": "[12]", "value": "> 40000", "unit": "nM"}, {"measurement": "EC50", "setting": "[13]", "value": 0.525, "unit": "nM"}, {"measurement": "IC50", "setting": "[14]", "value": 110, "unit": "nM"}, {"measurement": "EC50", "setting": "[15]", "value": 0.15, "unit": "nM"}, {"measurement": "EC50", "setting": "[16]", "value": 0.735, "unit": "nM"}, {"measurement": "EC50", "setting": "[17]", "value": 0.086, "unit": "nM"}, {"measurement": "EC50", "setting": "[18]", "value": 0.56, "unit": "nM"}, {"measurement": "EC50", "setting": "[1]; mt2", "value": 0.13, "unit": "nM"}, {"measurement": "EC50", "setting": "[19]", "value": 32.2, "unit": "nM"}, {"measurement": "EC50", "setting": "[20]", "value": 0.11, "unit": "nM"}, {"measurement": "IC50", "setting": "[21]", "value": 120, "unit": "nM"}, {"measurement": "EC50", "setting": "[22]", "value": 0.318, "unit": "nM"}]}, {"compound": "Cc1cn([C@H]2C[C@H](N=[N+]=[N-])[C@@H](CO)O2)c(=O)[nH]c1=O", "note": "[ZIDOVUDINE]", "values": [{"measurement": "EC50", "setting": "[1]; Human immunodeficiency virus 1, NL4-3, MT2, 48 h", "value": 47, "unit": "nM"}]}]}
